Tests used:
[1] = Genotoxicity in CHO-WBL cells assessed as chromosome aberration at 20 to 150 ug/ml incubated for 3 hrs followed by compound washout and measured after 17 hrs in absence of S9 fraction by Giemsa staining based; type: toxicity, cell-based, Cricetulus griseus; conditions: chinese hamster, dose 20-150 µg/ml
Summary of the method: (§1)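 CHO-WBL cells in McCoy's 5A with 10% FBS, seeded 20-24 h before treatment. Compound in DMSO, with or without serum-free S-9 mix. Treatment either 3 h, then HBSS wash and 17 h further culture, or 20 h; harvest at 20 h from treatment start. Colcemid 0.1 μg/mL for the final 2 h, hypotonic KCl, methanol:acetic acid fixation, Giemsa stain. 300 metaphases per concentration (150 per duplicate flask) scored.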

[2] = Toxicity in female Sprague-Dawley rat assessed as change in platelet count at 50 mg/kg/day, po administered for 4 weeks followed by 2 week recovery period (Rvb =1051 +/- 122 10^9/L); type: organism-based; conditions: in vivo, 672 h
[3] = Toxicity in female Sprague-Dawley rat assessed as ophthalmic changes at 50 to 450 mg/kg/day, po administered for 4 weeks measured post last dose; type: organism-based; conditions: in vivo, 672 h, dose 50-450 mg/kg/day
Summary of the method: (§2)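 SD rats, 6-7 weeks old (96 in total), split into vehicle, 50, 150 and 450 mg/kg/day groups of 12 females and 12 males each, given oral doses once daily for 4 weeks, then 2 weeks of recovery. Mortality, body weight, food intake, eyes, urine and neuropsychic signs were observed. Organ and bone marrow histopathology was done on 8 rats per sex per group after the last dose and on the remaining 4 per sex after 14 days of recovery.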

[4] = Toxicity in male Sprague-Dawley rat assessed as change in mean platelet volume at 50 mg/kg/day, po administered for 4 weeks followed by 2 week recovery period (Rvb =7.0 +/- 0.4 fL); type: organism-based; conditions: in vivo, 672 h
[5] = Half life in cynomolgus monkey hepatocytes at 2 uM by LC-MS/MS analysis; type: ADME, cell-based, Macaca fascicularis, Hepatocyte
Summary of the method: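 Hepatocytes (male CD-1 mouse, male SD rat, male beagle dog, male cynomolgus monkey, pooled human), final 1 μM compound and 1 million cells/mL, made by mixing 2 μM compound with 2 million cells/mL. Incubated at 37 °C in a CO2 incubator; sampled at 0, 15, 30, 60, 90 and 120 min. Quenched with methanol/ACN containing 0.1% formic acid. Parent remaining measured by LC-MS/MS.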

[6] = Toxicity in female Sprague-Dawley rat assessed as change in white blood cell count at 150 mg/kg/day, po administered for 4 weeks followed by 2 week recovery period (Rvb =3.61 +/- 0.75 10^9/L); type: organism-based; conditions: in vivo, 672 h
[7] = Toxicity in male Sprague-Dawley rat assessed as change in red blood cell count at 50 mg/kg/day, po administered for 4 weeks followed by 2 week recovery period (Rvb =7.86 +/- 0.32 10^12/L); type: organism-based; conditions: in vivo, 672 h
[8] = Toxicity in female Sprague-Dawley rat assessed as changes in neuropsychic symptoms at 50 to 450 mg/kg/day, po administered for 4 weeks measured during last 24 hrs of treatment period; type: organism-based; conditions: in vivo, 672 h, dose 50-450 mg/kg/day; summary of the method: as §2
[9] = Toxicity in male Sprague-Dawley rat assessed as change in red blood cell count at 450 mg/kg/day, po administered for 4 weeks followed by 2 week recovery period (Rvb =7.86 +/- 0.32 10^12/L); type: organism-based; conditions: in vivo, 672 h
[10] = Toxicity in female Sprague-Dawley rat assessed as ophthalmic changes at 50 to 450 mg/kg/day, po administered for 4 weeks followed by 2 week recovery period; type: organism-based; conditions: in vivo, 1008 h, dose 50-450 mg/kg/day, time 6 weeks; summary of the method: as §2
[11] = Toxicity in female Sprague-Dawley rat assessed as change in hematocrit level at 450 mg/kg/day, po administered for 4 weeks followed by 2 week recovery period (Rvb =41.1 +/- 1.4 %); type: organism-based; conditions: in vivo, 672 h
[12] = Genotoxicity in CHO-WBL cells assessed as chromosome aberration at 20 to 150 ug/ml measured after 20 hrs in absence of S9 fraction by Giemsa staining based; type: toxicity, cell-based, Cricetulus griseus; conditions: chinese hamster, dose 20-150 µg/ml; summary of the method: as §1
[13] = Toxicity in female Sprague-Dawley rat assessed as change in mean platelet volume at 450 mg/kg/day, po administered for 4 weeks followed by 2 week recovery period (Rvb =7.1 +/- 0.5 fL); type: organism-based; conditions: in vivo, 672 h
[14] = Toxicity in male Sprague-Dawley rat assessed as ophthalmic changes at 50 to 450 mg/kg/day, po administered for 4 weeks followed by 2 week recovery period measured within 7 days of post recover period; type: organism-based; conditions: in vivo, 672 h, dose 50-450 mg/kg/day
[15] = Toxicity in male Sprague-Dawley rat assessed as mortality at 50 to 450 mg/kg/day, po administered for 4 weeks; type: organism-based; conditions: in vivo, 672 h, dose 50-450 mg/kg/day
[16] = Toxicity in male Sprague-Dawley rat assessed as change in reticulocyte level at 50 mg/kg/day, po administered for 4 weeks followed by 2 week recovery period (Rvb =2.48 +/- 0.34 %); type: organism-based; conditions: in vivo, 672 h
[17] = Toxicity in male Sprague-Dawley rat assessed as histopathological changes in bone marrow at 450 mg/kg/day, po administered for 4 weeks followed by 2 week recovery period; type: organism-based; conditions: in vivo, 672 h
[18] = Toxicity in female Sprague-Dawley rat assessed as change in hematocrit level at 50 mg/kg/day, po administered for 4 weeks followed by 2 week recovery period (Rvb =41.1 +/- 1.4 %); type: organism-based; conditions: in vivo, 672 h
[19] = Toxicity in female Sprague-Dawley rat assessed as change in neutrophil level at 50 mg/kg/day, po administered for 4 weeks followed by 2 week recovery period (Rvb =18.5 +/- 5.3 %); type: organism-based; conditions: in vivo, 672 h
[20] = Toxicity in female Sprague-Dawley rat assessed as change in reticulocyte level at 150 mg/kg/day, po administered for 4 weeks followed by 2 week recovery period (Rvb =2.85 +/- 0.53 %); type: organism-based; conditions: in vivo, 672 h
[21] = Toxicity in female Sprague-Dawley rat assessed as change in neutrophil level at 150 mg/kg/day, po administered for 4 weeks followed by 2 week recovery period (Rvb =18.5 +/- 5.3 %); type: organism-based; conditions: in vivo, 672 h
[22] = Toxicity in female Sprague-Dawley rat assessed as change in red blood cell count at 50 mg/kg/day, po administered for 4 weeks followed by 2 week recovery period (Rvb =7.32 +/- 0.20 10^12/L); type: organism-based; conditions: in vivo, 672 h
[23] = Toxicity in female Sprague-Dawley rat assessed as effect on food consumption at 50 to 450 mg/kg/day, po administered for 4 weeks measured at 1 week interval; type: organism-based; conditions: in vivo, 672 h, dose 50-450 mg/kg/day; summary of the method: as §2
[24] = Toxicity in male Sprague-Dawley rat assessed as change in mean platelet volume at 450 mg/kg/day, po administered for 4 weeks followed by 2 week recovery period (Rvb =7.0 +/- 0.4 fL); type: organism-based; conditions: in vivo, 672 h
[25] = Stability in human liver microsome at 1 uM measured after 30 mins in absence of NADPH by LC-MS/MS analysis; type: ADME; conditions: liver microsomes, read-out: Stabilty
Summary of the method: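 Liver microsomes (male CD-1 mouse or pooled human), 1 mg/mL protein, compound 1 µM, 37°C with shaking. Started with 1 mM NADPH or run without cofactor. Quenched with ice-cold ACN/MeOH containing internal standard. Parent quantified by LC-MS/MS; 30 min concentration normalised to time zero.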

[26] = Genotoxicity in CHO-WBL cells assessed as chromosome aberration at 90 to 397.1 ug/ml incubated for 3 hrs followed by compound washout and measured after 17 hrs in absence of S9 fraction by Giemsa staining based; type: toxicity, cell-based, Cricetulus griseus; conditions: chinese hamster, dose 90-397.1 µg/ml; summary of the method: as §1

In the case of `CC(=O)NC[C@@H]1OC(=O)N2c3cc(F)c(N4CCSCC4)cc3OC[C@@H]12`, the Activity [1] is reported as “Non-Toxic”, the Activity [2] is reported as 1094 10^9/L and the Activity [3] is reported as “Non-Toxic”. The Activity [4] was 7 fL, the half-life at 2 µM [5] was 5.25 h and the Activity [6] was 3.04 10^9/L. For the same molecule, the Activity [7] was 7.29 10^12/L, the Activity [8] was “Non-Toxic” and the Activity [9] was 7.46 10^12/L. For the same molecule, the Activity [10] was “Non-Toxic”, the Activity [11] was 36.9% and the Activity [12] was “Non-Toxic”. The Activity [13] was 7.5 fL, the Activity [14] was “Non-Toxic” and the Activity [15] was “Non-Toxic”. For the same molecule, the Activity [16] was 2.97%, the Activity [17] was “Non-Toxic” and the Activity [18] was 38.7%. The Activity [19] was 14.8%, the Activity [20] was 2.89% and the Activity [21] was 12.2%. The Activity [22] was 6.85 10^12/L, the Activity [23] was “Non-Toxic” and the Activity [24] was 6.9 fL. The remaining at 0.5 h, 1 µM [25] was 81.5%.

In the case of `CC(=O)NC[C@@H]1OC(=O)N2c3cc(F)c(N4CC[S+]([O-])CC4)cc3OC[C@@H]12`, the Activity [26] is reported as “Non-Toxic”.

From ChEMBL document CHEMBL4725282, “Discovery of a Conformationally Constrained Oxazolidinone with Improved Safety and Efficacy Profiles for the Treatment of Multidrug-Resistant Tuberculosis” (J Med Chem, 2020)
